Compound activity (PubChem BioAssay)
Only some compounds are listed: those with a hit (about 2.8% of all), similar ones and a draw of the others.
pPAFAH inh: inhibitors of human plasma PAF acetylhydrolase (pPAFAH) | 330,000 tested, 1.5% active | Q13093 | inhibition, % at 3.39 µM | recombinant pPAFAH, FP-rhodamine probe fluorescence polarization;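 active = inhibition above the mean inhibition across the screen plus 3 SD, cut at about 25% in these data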;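 note: inhibitors block binding of the rhodamine activity-based probe so polarization drops; 0% = enzyme with DMSO and 100% = wells lacking pPAFAH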
PAFAH2 FP inh: inhibitors of human PAFAH2; Q99487; recombinant PAFAH2, FP-rhodamine activity probe, fluorescence polarization; inhibition, % at 3.39 µM; 340,000 tested, 0.99% active; AID 492956;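 active = inhibition above the mean over all tested compounds plus 3 SD, cut at about 30% in these data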;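 note: inhibitors block probe labeling of enzyme so polarization drops; 0% = enzyme with DMSO and 100% = wells lacking PAFAH2 protein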
HTRA1 inhibitor: inhibitors of human serine peptidase HTRA1. AID 504803. 340,000 tested, 0.5% active. recombinant HTRA1, FP-rhodamine activity-based probe, fluorescence polarization. inhibition, % at 5.96 µM; in the data active = inhibition above about 36%;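 note: 0% = enzyme with DMSO and 100% = wells lacking enzyme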
mABHD4 FP: inhibits mouse alpha/beta hydrolase domain 4; Q8VD66; 370,000 tested, 0.54% active; purified mABHD4, FP-Rh probe fluorescence polarization; inhibition, % at 8.92 µM;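 active = inhibition exceeding the mean over every tested compound plus 3 SD, cut at about 30% in these data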;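 note: 0% = plate median of compound wells and 100% = S159A mutant with DMSO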
Target sequence (Q8VD66 whole entry, looked up, the tested form may be a part): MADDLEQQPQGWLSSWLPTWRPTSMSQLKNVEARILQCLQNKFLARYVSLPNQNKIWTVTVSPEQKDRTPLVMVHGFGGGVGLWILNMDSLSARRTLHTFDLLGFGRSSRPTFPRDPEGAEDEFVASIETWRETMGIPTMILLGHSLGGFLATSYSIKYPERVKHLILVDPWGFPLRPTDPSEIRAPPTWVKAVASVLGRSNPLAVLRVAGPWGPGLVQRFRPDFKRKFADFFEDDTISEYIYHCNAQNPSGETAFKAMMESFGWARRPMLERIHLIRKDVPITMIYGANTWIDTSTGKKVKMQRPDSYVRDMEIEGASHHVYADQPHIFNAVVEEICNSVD
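Assay system: mABHD4 protein; medium: HEPES pH 7.0, NaCl, Pluronic buffer; dosing: 8.92 µM, single dose; schedule: 45 min + 60 min at 25 °C; signal: FP readout, ex 525 nm / em 598 nm; read-out: normalized percent inhibition of probe labeling; repeats: single replicate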
PAFAH1B3 FP inh: blocks human PAF acetylhydrolase 1B catalytic subunit 3. inhibition, % at 3.39 µM. recombinant PAFAH1B3, FP-rhodamine probe, fluorescence polarization. 340,000 tested, 0.28% active. Q15102;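 active = inhibition above the screen-wide average of all tested compounds plus 3 SD, cut at about 25% in these data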;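 note: 0% = enzyme with DMSO only and 100% = wells lacking PAFAH1B3 protein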
PAFAH1B2 FP inh: PAFAH1B2 (human) inhibition; P68402; recombinant PAFAH1B2, FP-rhodamine activity probe, fluorescence polarization; 340,000 tested, 1.2% active; AID 492953; inhibition, % at 3.39 µM;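 active = inhibition above the mean of all tested compounds plus 3 SD, cut at about 24% in these data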;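 note: 0% = enzyme with DMSO and 100% = wells lacking PAFAH1B2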
Target sequence (P68402 whole entry, looked up): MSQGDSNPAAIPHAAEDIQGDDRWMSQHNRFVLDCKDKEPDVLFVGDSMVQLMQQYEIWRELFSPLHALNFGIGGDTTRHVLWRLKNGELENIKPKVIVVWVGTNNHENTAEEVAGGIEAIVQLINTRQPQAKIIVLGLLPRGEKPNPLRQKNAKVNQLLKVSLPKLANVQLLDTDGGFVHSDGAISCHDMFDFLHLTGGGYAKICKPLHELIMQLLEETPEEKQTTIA
ABHD4 confirm: ABHD4 (mouse) inhibition, FP confirmation. shares compounds with mABHD4 FP. purified mABHD4, FP-Rh probe fluorescence polarization. inhibition, % at 8.92 µM. 1,800 tested, 55% active;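 active = mean inhibition across replicates above the hit cutoff set in the primary screen, cut at about 30% in these data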;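 note: 0% = wild-type ABHD4 with DMSO and 100% = catalytically dead S159A mutant with DMSO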
Active calls of the source: *; · = not tested or not shown; + = active, no number.

SMILES | pPAFAH inh | PAFAH2 FP inh | HTRA1 inhibitor | mABHD4 FP | PAFAH1B3 FP inh | PAFAH1B2 FP inh | ABHD4 confirm
COc1cc(NS(=O)(=O)c2ccc(Nc3nc(-c4ccccn4)cs3)cc2)nc(OC)n1 | 11 | 22 | 12 | 35* | 10 | 13 | 31*
CCCCn1c(N)c(N(CCOC)C(=O)C2CCN(C(=O)c3ccc(F)cc3)CC2)c(=O)[nH]c1=O | -2 | 4 | -2 | 31* | 3 | 0 | 4
CCOC(=O)c1c(C)[nH]c(C(=O)OCc2ccc(F)cc2)c1C | · | 6 | -8 | -2 | 8 | 2 | ·
O=C(O)c1cccc(Nc2nc(-c3cc4ccccc4oc3=O)cs2)c1 | · | 20 | 1 | 30* | 11 | 3 | 49*
O=C(COC(=O)/C=C/c1ccc(OC(F)F)cc1)NC(=O)NC1CCCCC1 | 5 | 17 | 3 | -2 | 2 | 4 | ·
Cc1ccc(NC(=O)CSc2nc(C)cc(=O)[nH]2)c(C)c1 | · | · | · | 0 | · | · | ·
COc1ccc(CN(C)CC#Cc2ccccc2)c(OC)c1 | · | · | · | -4 | · | · | ·
Cc1cc(N2CCN(C(=O)Oc3ccc(C(F)(F)F)cc3)CC2)c2ccccc2n1 | · | · | · | 53* | · | · | 23
CCN(CC)S(=O)(=O)c1ccc(C(=O)NCc2ccc3c(c2)cc(C)n3C)cc1 | 10 | 3 | 0 | 104* | 10 | 5 | 0
CSc1ccc(CNc2ccc(Cl)cc2)cc1 | 5 | 3 | -3 | + | 8 | -3 | -6
CCCCCCSc1cc(-c2nc3ccc(C)cn3c2NCc2ccccc2)ccc1OC | 14 | 11 | -12 | 40* | 5 | 2 | 47*
Cn1c(=O)c2nc(-c3ccccc3)c(-c3ccccc3)nc2n(C)c1=O | 0 | 5 | -1 | -3 | 3 | 2 | ·
CCOC(=O)[C@@]12CN(C(=O)OC(C)(C)C)CC=C1N(Cc1ccc(OC)cc1)C(=O)[C@H]2CC(=O)N1CCC(c2ccccc2)CC1 | · | · | · | 7 | · | · | ·
O=c1oc2c(-c3ccc([N+](=O)[O-])cc3)cc(O)cc2s1 | 22 | -9 | 24 | 61* | 10 | -2 | -22
CCOC(=O)c1c(CSc2ccccc2)n(C)c2cc(Br)c(O)c(CN(C)C)c12 | 1 | 2 | -6 | 39* | 4 | 4 | 9
CC(=O)CC[C@H]1CC[C@]2(CCCN(S(C)(=O)=O)C2)O1 | · | · | · | -6 | · | · | ·
O=C(NCc1ccccc1)OCCN1C(=O)CCC12CCC(c1ccccc1)CC2 (stereo unspecified) | · | · | · | -4 | · | · | ·
N#Cc1ccc(/C=C2\CC3(OC(=O)c4cccc(F)c4)CCCN2C3)cc1 (stereo unspecified) | · | · | · | 0 | · | · | ·
Nc1ccc2nc(-c3ccccc3)[nH]c2c1 | 4 | 10 | 2 | 32* | 6 | 6 | 6
CCN(CC)S(=O)(=O)c1ccc(N2CCOCC2)c(NC(=O)c2cccc3c(=O)c(C)c(-c4ccccc4)oc23)c1 | 6 | 6 | -42 | 33* | -2 | 0 | 37*
O=S1(=O)c2ccc(Br)cc2OC[C@H](Cc2ccccc2)N1Cc1cn(CCC2OCCO2)nn1 | · | · | · | 3 | · | · | ·
COCc1cc(N2CCN(C(=O)OC(C)(C)C)C[C@H]2C)ccc1N1CC[C@H](O)C1 | · | · | · | 38* | · | · | 9
Cc1cccc(NC2=C(NCCO)C(=O)c3ccccc3C2=O)c1 | 1 | 4 | 27 | 14 | 10 | 4 | ·
O=C(CSc1ccc([N+](=O)[O-])cc1)c1ccccc1 | · | 2 | 1 | 2 | 0 | 1 | ·
O=C(C=Cc1ccco1)c1ccco1 | · | 0 | 9 | 32* | 5 | -3 | 12
SMILES | pPAFAH inh | PAFAH2 FP inh | HTRA1 inhibitor | mABHD4 FP | PAFAH1B3 FP inh | PAFAH1B2 FP inh | ABHD4 confirm
CC(=NNC(=O)CSc1nnc(-c2ccccc2)n1-c1ccccc1)c1cccc([N+](=O)[O-])c1 | · | · | · | 0 | · | · | ·
CCC(C)Sc1nc(O)cc(=O)[nH]1 (stereo unspecified) | 7 | 10 | 1 | -14 | 8 | 7 | ·
COc1ccc(CCC(=O)Nc2nc3c(s2)CN(C)CC3)cc1OC | 1 | -6 | 0 | 89* | 4 | 3 | 3
CCOC(=O)[C@]12CCCCC/C=C\1N(CCc1ccc(Cl)cc1)C(=O)[C@H]2CC(=O)NCc1ccc(C)o1 | · | · | · | -5 | · | · | ·
CCOC(=O)C1=C(C)N=C2c3ccccc3C(=O)C2C1c1ccccc1 (stereo unspecified) | 6 | 5 | -1 | 34* | 3 | 0 | 37*
COc1ccc(NC(=O)CSc2nnc(-c3ccco3)c(-c3ccco3)n2)cc1OC | 10 | 11 | -4 | 16 | 8 | -1 | ·
N#Cc1ccsc1NC(=O)COC(=O)c1ccc(NC(N)=O)cc1 | 3 | 5 | -23 | -37 | -18 | -9 | ·
CC1CN(S(=O)(=O)c2cccc(C(=O)OCC(=O)c3cccs3)c2)CC(C)O1 (stereo unspecified) | 0 | 14 | 1 | 2 | 10 | -4 | ·
O=C1CC(c2ccc3ccccc3c2)N=C2N(Cc3ccc4c(c3)OCO4)C/C(=C/c3ccccc3)N12 (stereo unspecified) | · | · | · | -16 | · | · | ·
Cc1c(N/N=C(\C#N)C(=O)c2ccc(Cl)cc2)c(=O)n(-c2ccccc2)n1C | 4 | -1 | 1 | 8 | 7 | 4 | ·
CCCCOc1cccc(OCC(=O)Nc2nc3ccccc3[nH]2)c1 | 4 | 0 | -7 | 43* | -4 | -3 | 26
CN(C)c1cccc(O)c1 | 8 | -2 | 16 | 51* | -4 | 4 | 5
COc1ccc(C2CC(c3ccccc3O)=NN2c2ccccc2)cc1 (stereo unspecified) | 2 | 4 | -2 | 0 | 9 | -2 | ·
CCSc1nnc(NC(=O)CSc2ncccn2)s1 | 5 | 5 | 2 | 5 | 14 | 2 | ·
O=C1Cc2cc(S(=O)(=O)N3CCN(c4ccc(C(=O)O)cc4)CC3)ccc2N1 | · | · | · | 33* | · | · | 10
Oc1ccc(Br)cc1C=Nc1ccc2c3c(cccc13)CC2 | 28* | 6 | 20 | 55* | 13 | 5 | 22
CCOC(=O)C1=C(COC(=O)c2sccc2C)NC(=O)NC1C (stereo unspecified) | 1 | 0 | 1 | -24 | 12 | 7 | ·
Cc1cccc(NC(=O)CSc2nc(C3CC3)nc3ccccc23)c1 | 3 | -12 | -6 | -14 | -2 | 5 | ·
CCCCCCCCN1C(=O)[C@@H](CC(=O)NCCCOCCCC)C[C@@]2(C(=O)OC)C1=C[C@H](COCc1ccccc1)O[C@@H]2C | · | · | · | 4 | · | · | ·
CNC[C@H](CC1CCCCC1)NC[C@H](Cc1ccccc1)NCCC12CC3CC(CC(C3)C1)C2 | -2 | -3 | -5 | 48* | 16 | 0 | 75*
CCOC(=O)c1ccc(NC2=CC(=O)C(=O)c3ccccc32)cc1 | 17 | 38* | 9 | 30* | 58* | 14 | 44*
O=C(CCCN1C(=O)/C(=C\c2cccs2)SC1=S)Nc1cccc(C(=O)O)c1 | 8 | 9 | 7 | -3 | 3 | -2 | ·
Cn1c(=O)c2cc(S(=O)(=O)N3CCN(CCO)CC3)ccc2n(C)c1=O | · | · | · | 3 | · | · | ·
Nc1cc(=O)[nH]c(SCc2cccc3ccccc23)n1 | 2 | -4 | -19 | -5 | 0 | 5 | ·
CCOc1cc(C(=O)NCC(C)(C)CNC(=O)c2cc(OCC)c(OCC)c(OCC)c2)cc(OCC)c1OCC | 0 | · | · | 36* | · | · | 34*
